pKd: −log10 of the molar value. Values belong to the compound of their own block, whether it stands above or below them. Calls of active or inactive are those of the source. The rule behind the calls is not given here.
Legend:
[1] = biological target: Serine/threonine-protein kinase TAO3 (Homo sapiens) (UniProt Q9H2K8); assay: Inhibition of TAOK3 (unknown origin) assessed as residual enzyme activity at 10 uM by Ambit kinase binding assay relative to control
[2] = biological target: MAP kinase-interacting serine/threonine-protein kinase 2 (Homo sapiens) (UniProt Q9HBH9); assay: Inhibition of MKNK2 (unknown origin) assessed as residual enzyme activity at 10 uM by Ambit kinase binding assay relative to control
[3] = biological target: Serine/threonine-protein kinase 26 (Homo sapiens) (UniProt Q9P289); assay: Inhibition of MST4 (unknown origin) assessed as residual enzyme activity at 10 uM by Ambit kinase binding assay relative to control
[4] = biological target: Ribosomal protein S6 kinase alpha-6 (Homo sapiens) (UniProt Q9UK32); assay: Inhibition of RPS6KA6 kinase domain 2 (unknown origin) assessed as residual enzyme activity at 10 uM by Ambit kinase binding assay relative to control
[5] = biological target: Bone morphogenetic protein receptor type-1B (Homo sapiens) (UniProt O00238); assay: Inhibition of BMPR1B (unknown origin) assessed as residual enzyme activity at 10 uM by Ambit kinase binding assay relative to control
[6] = biological target: Serine/threonine-protein kinase Nek2 (Homo sapiens) (UniProt P51955); assay: Inhibition of NEK2 (unknown origin) assessed as residual enzyme activity at 10 uM by Ambit kinase binding assay relative to control
[7] = biological target: Tyrosine-protein kinase Tec (Homo sapiens) (UniProt P42680); assay: Inhibition of TEC (unknown origin) assessed as residual enzyme activity at 10 uM by Ambit kinase binding assay relative to control
[8] = biological target: AP2-associated protein kinase 1 (Homo sapiens) (UniProt Q2M2I8); assay: Inhibition of AAK1 (unknown origin) assessed as residual enzyme activity at 10 uM by Ambit kinase binding assay relative to control
[9] = biological target: Death-associated protein kinase 3 (Homo sapiens) (UniProt O43293); assay: Inhibition of DAPK3 (unknown origin) assessed as residual enzyme activity at 10 uM by Ambit kinase binding assay relative to control
[10] = biological target: T1, ALK tyrosine kinase receptor (Homo sapiens, UniProt Q9UM73); assay: Inhibition of ALK (unknown origin) assessed as residual enzyme activity at 10 uM by Ambit kinase binding assay relative to control
Target sequence in this assay (Q9UM73 19-1620 limits assumed): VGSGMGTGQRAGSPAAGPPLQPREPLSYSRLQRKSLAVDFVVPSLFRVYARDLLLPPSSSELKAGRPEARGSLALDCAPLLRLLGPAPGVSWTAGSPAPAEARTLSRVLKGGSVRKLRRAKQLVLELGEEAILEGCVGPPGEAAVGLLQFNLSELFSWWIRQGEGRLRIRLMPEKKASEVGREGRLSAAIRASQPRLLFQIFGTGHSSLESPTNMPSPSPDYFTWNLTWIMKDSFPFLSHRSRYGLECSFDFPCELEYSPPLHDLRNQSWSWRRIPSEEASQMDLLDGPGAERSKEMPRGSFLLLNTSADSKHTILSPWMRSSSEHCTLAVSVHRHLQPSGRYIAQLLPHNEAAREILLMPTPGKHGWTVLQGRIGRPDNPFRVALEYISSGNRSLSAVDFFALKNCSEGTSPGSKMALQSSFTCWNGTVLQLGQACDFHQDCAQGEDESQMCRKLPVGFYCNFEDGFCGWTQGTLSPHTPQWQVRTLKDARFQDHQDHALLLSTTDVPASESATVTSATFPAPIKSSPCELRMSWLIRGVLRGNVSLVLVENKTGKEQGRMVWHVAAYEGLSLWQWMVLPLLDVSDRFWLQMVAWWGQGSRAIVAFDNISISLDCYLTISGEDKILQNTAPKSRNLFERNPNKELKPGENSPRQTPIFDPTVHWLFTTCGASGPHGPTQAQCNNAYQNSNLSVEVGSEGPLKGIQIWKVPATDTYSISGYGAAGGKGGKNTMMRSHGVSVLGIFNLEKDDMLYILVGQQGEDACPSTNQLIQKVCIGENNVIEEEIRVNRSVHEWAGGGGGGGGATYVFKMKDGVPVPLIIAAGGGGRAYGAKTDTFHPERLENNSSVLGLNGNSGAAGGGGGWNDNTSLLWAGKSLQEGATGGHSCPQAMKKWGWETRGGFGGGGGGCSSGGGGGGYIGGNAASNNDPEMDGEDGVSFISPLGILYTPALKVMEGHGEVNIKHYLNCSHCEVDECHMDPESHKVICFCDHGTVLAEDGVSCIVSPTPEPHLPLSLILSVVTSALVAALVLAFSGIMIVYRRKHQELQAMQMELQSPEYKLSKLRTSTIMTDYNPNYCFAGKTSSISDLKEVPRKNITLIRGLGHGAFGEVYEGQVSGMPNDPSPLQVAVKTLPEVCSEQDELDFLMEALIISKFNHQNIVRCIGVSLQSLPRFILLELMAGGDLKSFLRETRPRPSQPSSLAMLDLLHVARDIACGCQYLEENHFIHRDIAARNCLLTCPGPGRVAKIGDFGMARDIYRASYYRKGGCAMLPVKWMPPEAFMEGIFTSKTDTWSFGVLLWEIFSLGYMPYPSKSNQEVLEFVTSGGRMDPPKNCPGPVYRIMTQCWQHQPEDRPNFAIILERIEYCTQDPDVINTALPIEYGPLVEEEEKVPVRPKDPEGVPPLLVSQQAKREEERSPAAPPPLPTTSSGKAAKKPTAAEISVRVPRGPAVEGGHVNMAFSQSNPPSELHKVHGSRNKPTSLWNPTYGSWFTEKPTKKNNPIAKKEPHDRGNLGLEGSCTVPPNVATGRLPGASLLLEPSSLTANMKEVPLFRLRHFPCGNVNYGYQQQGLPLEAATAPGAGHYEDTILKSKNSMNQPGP

[11] = biological target: Dual specificity protein kinase CLK1 (Homo sapiens, UniProt P49759); assay: Binding affinity to CLK1 (unknown origin) assessed as dissociation constant by Ambit kinase binding assay
[12] = biological target: Tyrosine-protein kinase Fer (Homo sapiens) (UniProt P16591); assay: Inhibition of FER (unknown origin) assessed as residual enzyme activity at 10 uM by Ambit kinase binding assay relative to control
[13] = biological target: Insulin receptor-related protein (Homo sapiens, UniProt P14616); assay: Binding affinity to INSRR (unknown origin) assessed as dissociation constant by Ambit kinase binding assay
[14] = Inhibition of Mps1 in Potoroo PTK2 cells expressing EyFP-tagged human Mad2 assessed as decrease in Mad2 recruitment to kinetochore at 10 uM incubated for 1 hr by fluorescence based imaging analysis relative to control; design: species or system Pt K2; settings: Potorous tridactylus
Summary of the method: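 PtK2 (male Potorous tridactylus kidney) cells stably expressing human Mad2-EYFP, cultured in Advanced MEM with 2% FBS. Cells were pretreated 1 h with 10 μM inhibitor or DMSO, then given DMSO or nocodazole (200 ng·ml⁻¹). Time-lapse imaging ran at 37°C from NEBD. Kinetochore Mad2-EYFP density was background-corrected and normalized. N=20–29 cells; 95% CI; Student's t test.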

[15] = tested on: U2OS; assay: Inhibition of anaphase delay in thymidine-treated human U2OS cells expressing H2B-GFP and Plk4 overexpression measured for 30 mins by time lapse imaging analysis; assay type: functional, cell-based
Summary of the method: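 U2OS H2B-GFP cells carrying doxycycline-inducible Plk4. Thymidine 18 h, release into doxycycline (2 μg·ml⁻¹) 10 h, second thymidine 18 h, release 6 h, then 5 μM inhibitor. Time-lapse imaging at 37°C, 5% CO₂ recorded time after NEBD to anaphase. Mean ± SD of 3 independent experiments; Student's t test.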

[16] = biological target: Misshapen-like kinase 1 (Homo sapiens) (UniProt Q8N4C8); assay: Inhibition of MINK (unknown origin) assessed as residual enzyme activity at 10 uM by Ambit kinase binding assay relative to control
[17] = tested on: UTRM10; assay: Upregulation of phosphorylated histone H3 level in UTRM10 cells (unknown origin) upto 1 uM by immunoblot analysis; assay type: functional, cell-based
[18] = biological target: Insulin-like growth factor 1 receptor (Homo sapiens, UniProt P08069); assay: Binding affinity to IGF1R (unknown origin) assessed as dissociation constant by Ambit kinase binding assay
[19] = biological target: Non-receptor tyrosine-protein kinase TNK1 (Homo sapiens, UniProt Q13470); assay: Binding affinity to TNK1 (unknown origin) assessed as dissociation constant by Ambit kinase binding assay
[20] = biological target: T1, ALK tyrosine kinase receptor; assay: Binding affinity to ALK (unknown origin) assessed as dissociation constant by Ambit kinase binding assay
[21] = tested on: U2OS; assay: Induction of aneuploidy in UTRM10 cells (unknown origin) expressing wild-type LAP-tagged Mps1 at 5 uM treated for 48 hrs by FACS analysis; assay type: functional, cell-based
Summary of the method: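 UTRM10 cells expressing RNAi-resistant LAP-Mps1 WT or M602Q were treated with compound or DMSO for 48 h, then DNA content was analysed by FACS.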

[22] = biological target: Dual specificity protein kinase CLK4 (Homo sapiens) (UniProt Q9HAZ1); assay: Inhibition of CLK4 (unknown origin) assessed as residual enzyme activity at 10 uM by Ambit kinase binding assay relative to control
[23] = biological target: Leukocyte tyrosine kinase receptor (Homo sapiens, UniProt P29376); assay: Binding affinity to LTK (unknown origin) assessed as dissociation constant by Ambit kinase binding assay
[24] = tested on: U2OS; assay: Induction of premature entry into anaphase in thymidine-treated human U2OS cells expressing H2B-GFP and Plk4 overexpression assessed as fragmentary divisions into multiple daughter cells measured for 30 mins by time lapse imaging analysis relative to control; assay type: functional, cell-based
Summary of the method: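 Doxycycline-inducible Plk4 U2OS cells expressing H2B-GFP were blocked with thymidine for 18 hrs and released into doxycycline (2 μg·ml⁻¹) for 10 hrs. A second 18-hr thymidine block followed, then release for 6 hrs before 5 μM inhibitor, with or without Plk4 induction. Cells were imaged by time-lapse at 37°C, 5% CO₂, timed from NEBD, and bipolar versus multipolar anaphases were scored. Values are mean ± SD of 3 independent experiments.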

[25] = tested on: TERT-RPE1; assay: Induction of aneuploidy in human TERT-RPE1 cells assessed as average chromosome number at 10 uM treated for 24 hrs by karyo-typing analysis (reference value: 45.9 +/- 0.3); assay type: functional
Summary of the method: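 Asynchronous cells were exposed to 10 μM compound for 24 h. Medium was then replaced with medium containing 100 ng/mL colcemid for 2 h to arrest cells in metaphase, after which cells were harvested and karyotyped.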

[26] = tested on: U2OS; assay: Reversal of nocodazole-induced mitotic arrest in human U2OS cells assessed as accumulation of 4N phosphorylated Histone H3-negative cells incubated for 16 hrs by flow cytometry; assay type: functional, cell-based; settings: dose 5-10 µM
[27] = biological target: MAP/microtubule affinity-regulating kinase 4 (Homo sapiens) (UniProt Q96L34); assay: Inhibition of MARK4 (unknown origin) assessed as residual enzyme activity at 10 uM by Ambit kinase binding assay relative to control

Chain of Insulin-like growth factor 1 receptor (P08069 31-736 limits assumed): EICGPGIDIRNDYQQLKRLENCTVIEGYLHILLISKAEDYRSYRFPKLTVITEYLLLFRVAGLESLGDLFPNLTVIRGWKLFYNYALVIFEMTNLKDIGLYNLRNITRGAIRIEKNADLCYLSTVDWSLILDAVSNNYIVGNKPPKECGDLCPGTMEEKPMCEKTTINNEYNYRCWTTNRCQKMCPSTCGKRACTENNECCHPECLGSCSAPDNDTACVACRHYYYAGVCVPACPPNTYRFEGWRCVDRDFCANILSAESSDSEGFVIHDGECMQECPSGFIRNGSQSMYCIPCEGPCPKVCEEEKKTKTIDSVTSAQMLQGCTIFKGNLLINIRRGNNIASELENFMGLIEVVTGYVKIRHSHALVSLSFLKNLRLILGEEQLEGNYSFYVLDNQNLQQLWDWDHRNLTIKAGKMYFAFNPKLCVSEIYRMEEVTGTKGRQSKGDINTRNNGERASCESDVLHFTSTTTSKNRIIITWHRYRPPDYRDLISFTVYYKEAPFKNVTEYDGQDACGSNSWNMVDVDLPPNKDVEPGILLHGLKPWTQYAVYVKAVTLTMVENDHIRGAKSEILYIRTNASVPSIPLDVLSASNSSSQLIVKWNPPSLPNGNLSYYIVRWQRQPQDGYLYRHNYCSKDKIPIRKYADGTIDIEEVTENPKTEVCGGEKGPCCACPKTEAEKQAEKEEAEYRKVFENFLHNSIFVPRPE
Chain of Insulin-like growth factor 1 receptor (P08069 741-1367 limits assumed): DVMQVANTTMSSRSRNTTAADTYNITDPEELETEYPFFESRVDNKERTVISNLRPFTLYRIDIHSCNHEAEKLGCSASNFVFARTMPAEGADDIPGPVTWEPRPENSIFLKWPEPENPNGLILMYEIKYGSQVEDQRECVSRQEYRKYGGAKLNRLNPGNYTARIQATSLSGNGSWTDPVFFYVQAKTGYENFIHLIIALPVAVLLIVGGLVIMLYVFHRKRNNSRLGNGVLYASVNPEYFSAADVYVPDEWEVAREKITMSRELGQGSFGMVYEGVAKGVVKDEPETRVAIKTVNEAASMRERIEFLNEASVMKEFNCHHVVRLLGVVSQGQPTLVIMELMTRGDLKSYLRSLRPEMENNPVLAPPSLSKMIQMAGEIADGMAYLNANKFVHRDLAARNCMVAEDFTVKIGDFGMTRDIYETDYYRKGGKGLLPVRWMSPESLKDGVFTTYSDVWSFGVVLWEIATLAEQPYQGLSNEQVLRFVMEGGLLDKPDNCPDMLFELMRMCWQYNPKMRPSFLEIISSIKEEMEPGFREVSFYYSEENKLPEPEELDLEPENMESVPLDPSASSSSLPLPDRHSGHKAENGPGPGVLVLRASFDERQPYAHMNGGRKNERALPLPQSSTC
Chain of Serine/threonine-protein kinase Nek2 (Homo sapiens) (P51955 whole entry): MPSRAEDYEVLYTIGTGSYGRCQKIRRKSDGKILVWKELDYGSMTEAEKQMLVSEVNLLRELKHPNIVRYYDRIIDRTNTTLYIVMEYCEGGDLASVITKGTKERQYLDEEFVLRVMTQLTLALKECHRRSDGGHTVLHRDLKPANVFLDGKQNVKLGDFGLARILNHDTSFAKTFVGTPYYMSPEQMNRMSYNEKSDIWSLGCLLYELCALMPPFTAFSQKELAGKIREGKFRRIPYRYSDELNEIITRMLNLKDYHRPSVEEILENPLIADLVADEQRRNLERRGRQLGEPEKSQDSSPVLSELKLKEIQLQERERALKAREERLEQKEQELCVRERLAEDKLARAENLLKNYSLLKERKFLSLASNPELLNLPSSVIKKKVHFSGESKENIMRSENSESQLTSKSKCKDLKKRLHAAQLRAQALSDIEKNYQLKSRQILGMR
Chain of Serine/threonine-protein kinase TAO3 (Homo sapiens) (Q9H2K8 whole entry): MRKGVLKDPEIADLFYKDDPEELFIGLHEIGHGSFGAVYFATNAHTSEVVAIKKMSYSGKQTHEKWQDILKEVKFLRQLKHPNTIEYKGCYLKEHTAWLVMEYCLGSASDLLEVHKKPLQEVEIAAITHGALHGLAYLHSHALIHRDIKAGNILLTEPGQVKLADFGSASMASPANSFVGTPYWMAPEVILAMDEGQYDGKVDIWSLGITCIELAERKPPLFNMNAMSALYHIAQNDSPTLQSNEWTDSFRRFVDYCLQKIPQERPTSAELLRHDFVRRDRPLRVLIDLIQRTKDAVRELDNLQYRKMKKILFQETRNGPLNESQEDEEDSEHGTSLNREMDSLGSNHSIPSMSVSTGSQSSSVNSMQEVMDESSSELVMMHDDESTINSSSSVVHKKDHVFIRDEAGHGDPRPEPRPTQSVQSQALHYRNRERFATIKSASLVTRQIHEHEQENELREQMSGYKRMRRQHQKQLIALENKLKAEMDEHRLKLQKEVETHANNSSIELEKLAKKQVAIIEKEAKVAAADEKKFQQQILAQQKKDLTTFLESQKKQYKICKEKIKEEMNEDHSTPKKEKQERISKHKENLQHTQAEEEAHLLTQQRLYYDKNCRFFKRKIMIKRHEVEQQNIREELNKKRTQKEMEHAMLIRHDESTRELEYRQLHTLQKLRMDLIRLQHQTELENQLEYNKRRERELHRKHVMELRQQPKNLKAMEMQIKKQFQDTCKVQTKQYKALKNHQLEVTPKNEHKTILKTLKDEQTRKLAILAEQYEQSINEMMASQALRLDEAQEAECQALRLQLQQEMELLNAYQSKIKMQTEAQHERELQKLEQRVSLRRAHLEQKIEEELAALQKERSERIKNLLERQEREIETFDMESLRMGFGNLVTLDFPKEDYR
Chain of Dual specificity protein kinase CLK4 (Homo sapiens) (Q9HAZ1 whole entry, looked up): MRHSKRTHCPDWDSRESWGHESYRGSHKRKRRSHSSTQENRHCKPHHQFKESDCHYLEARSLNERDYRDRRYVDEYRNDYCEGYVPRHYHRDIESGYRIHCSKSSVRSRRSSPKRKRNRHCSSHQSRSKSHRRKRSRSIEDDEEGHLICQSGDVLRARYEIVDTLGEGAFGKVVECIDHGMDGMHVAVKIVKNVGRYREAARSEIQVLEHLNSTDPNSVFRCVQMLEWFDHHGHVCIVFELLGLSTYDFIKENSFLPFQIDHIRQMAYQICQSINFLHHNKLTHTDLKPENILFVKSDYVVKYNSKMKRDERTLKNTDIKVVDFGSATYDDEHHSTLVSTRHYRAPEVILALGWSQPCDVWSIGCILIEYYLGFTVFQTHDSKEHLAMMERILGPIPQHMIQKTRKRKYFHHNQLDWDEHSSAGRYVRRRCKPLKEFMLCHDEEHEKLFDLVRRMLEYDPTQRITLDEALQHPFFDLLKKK

Activity [1]: 22%
Activity [2]: 1.9%
Activity [3]: 2.4%
Activity [4]: 3%
Activity [5]: 5%
Activity [6]: 27%
Activity [7]: 28%
Activity [8]: 2.6%
SMILES: O=C1c2ccccc2-c2n[nH]c3cccc1c23
Activity [9]: 3.2%

Activity [10]: 8.9%
pKd [11]: 5.72
Activity [12]: 16%
pKd [13]: 5.92
Activity [16]: 34%
pKd [18]: 6.12
pKd [19]: 5.59
pKd [20]: 7.68
Activity [22]: 18%
pKd [23]: 7.54
Activity [27]: 1.2%
SMILES: COc1cc(N2CCC(O)CC2)ccc1Nc1cc(Nc2ccccc2S(=O)(=O)C(C)C)c2cc[nH]c2n1
inhibition at 10 µM [14]: 80%
inhibition [15]: Active
Activity [17]: Active
Activity [21]: Active
Activity [24]: Active
Activity [25]: 46.5
Activity [26]: Dose-Dependent Effect

From ChEMBL document CHEMBL5705891, “Small-molecule kinase inhibitors provide insight into Mps1 cell cycle function” (Nat Chem Biol, 2010)
